pEC50: −log10 of the molar value.
Key:
[1] = Cytotoxicity against HEK293 cells assessed as viable cells at 0.1 uM after 48 hrs by aqueous one solution cell proliferation assay relative to control; assay type: cell-based; conditions: human, read-out: Activity
How it was run: (§1)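 HEK293 cells were seeded overnight, then exposed to 0–100 μM compound for 48 h at 37 °C in 5% CO₂. MTS reagent was added for a further 2 h and absorbance read at 490 nm. Viability is given as % relative to DMSO vehicle control. Two experiments, each in quadruplicate.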

HEK293 = experiment: Cytotoxicity against HEK293 cells assessed as decrease in viable cells at 50 uM after 48 hrs by aqueous one solution cell proliferation assay relative to control; assay type: cell-based; conditions: human, hek293, 48 h; how it was run: as §1
[2] = biological target: T1, Peroxisome proliferator-activated receptor gamma (Homo sapiens) (UniProt P37231); experiment: Agonist activity at human PPARgamma expressed in HEK293 cells co-transfected with PPRE assessed as beta-galactosidase signal at 25 uM after 48 hrs by reporter gene assay relative to control; assay type: functional, cell-based
T1 sequence (whole entry): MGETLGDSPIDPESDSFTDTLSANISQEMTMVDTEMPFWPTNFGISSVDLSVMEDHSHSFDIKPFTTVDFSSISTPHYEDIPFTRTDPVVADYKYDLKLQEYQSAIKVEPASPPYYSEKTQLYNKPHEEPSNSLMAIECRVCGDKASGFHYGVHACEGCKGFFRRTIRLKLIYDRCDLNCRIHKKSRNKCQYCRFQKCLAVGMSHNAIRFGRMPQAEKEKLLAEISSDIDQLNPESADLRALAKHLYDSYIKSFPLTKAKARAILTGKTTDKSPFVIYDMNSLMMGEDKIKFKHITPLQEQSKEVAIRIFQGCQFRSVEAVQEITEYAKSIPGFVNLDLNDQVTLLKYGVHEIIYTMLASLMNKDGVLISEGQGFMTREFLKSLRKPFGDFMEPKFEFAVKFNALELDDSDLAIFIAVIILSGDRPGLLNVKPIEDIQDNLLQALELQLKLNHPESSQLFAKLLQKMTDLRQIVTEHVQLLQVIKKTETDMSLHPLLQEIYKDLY
How it was run: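 HEK293 cells were transfected with FuGENE 6 using a PPRE-luciferase reporter, pSG5-hPPARγ1 and a β-galactosidase control plasmid. After 24 h they were replated at 5 × 10⁴ cells/well, attached overnight, then treated for 48 h with 0.1% DMSO as vehicle. Luciferase was read, normalized to the β-gal signal and reported as fold activation over vehicle. Mean of two experiments in triplicate.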

[3] = biological target: T2, Peroxisome proliferator-activated receptor gamma (Homo sapiens, UniProt P37231); experiment: Agonist activity at human PPARgamma assessed as luciferase activity by transactivation assay; assay type: functional
T2 sequence (P37231 whole entry): T1 sequence (whole entry)
How it was run: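 Transiently transfected HEK293 (PPRE-luciferase reporter plus pSG5-hPPARγ1 and β-gal control), compound exposure 48 h. EC50 is the ligand concentration giving half-maximal fold induction of β-gal-normalized luciferase, fitted by nonlinear regression. Means of three experiments.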

[4] = biological target: T3, Peroxisome proliferator-activated receptor alpha (Homo sapiens, UniProt Q07869); experiment: Agonist activity at human PPARalpha assessed as luciferase activity by transactivation assay; assay type: functional
T3 sequence (Q07869 whole entry): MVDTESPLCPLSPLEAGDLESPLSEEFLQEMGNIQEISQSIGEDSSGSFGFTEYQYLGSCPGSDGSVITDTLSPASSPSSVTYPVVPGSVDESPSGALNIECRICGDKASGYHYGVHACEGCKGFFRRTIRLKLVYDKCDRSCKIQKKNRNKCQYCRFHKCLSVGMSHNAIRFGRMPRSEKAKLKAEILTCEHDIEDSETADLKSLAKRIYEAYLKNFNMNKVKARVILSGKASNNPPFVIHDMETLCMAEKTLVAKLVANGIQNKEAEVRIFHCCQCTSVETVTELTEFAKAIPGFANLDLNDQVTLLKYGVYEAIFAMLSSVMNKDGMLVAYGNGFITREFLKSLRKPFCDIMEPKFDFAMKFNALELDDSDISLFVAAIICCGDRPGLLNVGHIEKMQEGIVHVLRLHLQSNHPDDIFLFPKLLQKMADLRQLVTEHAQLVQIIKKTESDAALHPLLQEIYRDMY

[5] = biological target: T4, Peroxisome proliferator-activated receptor alpha (Homo sapiens) (UniProt Q07869); experiment: Agonist activity at human PPARalpha expressed in HEK293 cells co-transfected with PPRE assessed as beta-galactosidase signal at 25 uM after 48 hrs by reporter gene assay relative to control; assay type: functional, cell-based
T4 sequence (whole entry): T3 sequence (Q07869 whole entry)
How it was run: (§2)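 Human PPARα transactivation in HEK293 cells grown in DMEM/F-12 with 10% heat-inactivated FBS. Cells were transfected with FuGENE 6 using a PPRE-luciferase reporter, pBI-G-hPPARα and a β-galactosidase control plasmid. After 24 h they were replated at 5 × 10⁴ cells/well, attached overnight, then dosed for 48 h with 0.1% DMSO as vehicle. Luciferase was normalized to β-gal and expressed as fold over vehicle. Two experiments, each in triplicate.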

[6] = biological target: T4, Peroxisome proliferator-activated receptor alpha (Homo sapiens); experiment: Agonist activity at human PPARalpha expressed in HEK293 cells co-transfected with PPRE assessed as beta-galactosidase signal at 40 uM after 48 hrs by reporter gene assay relative to control; assay type: functional, cell-based; how it was run: as §2
[7] = Cytotoxicity against HEK293 cells assessed as viable cells at 10 uM after 48 hrs by aqueous one solution cell proliferation assay relative to control; assay type: cell-based; conditions: human, read-out: Activity; how it was run: as §1
[8] = Cytotoxicity against HEK293 cells assessed as viable cells at 100 uM after 48 hrs by aqueous one solution cell proliferation assay relative to control; assay type: cell-based; conditions: human, read-out: Activity; how it was run: as §1
[9] = Cytotoxicity against HEK293 cells assessed as viable cells at 50 uM after 48 hrs by aqueous one solution cell proliferation assay relative to control; assay type: cell-based; conditions: human, read-out: Activity; how it was run: as §1

fold change (FC) [2] | pEC50 [3] | pEC50 [4] | fold change (FC) [5] | fold change (FC) [6] | SMILES | viability at 48 h, 0.1 µM [1] [%] | Activity (HEK293) [%] | viability at 48 h, 10 µM [7] [%] | viability at 48 h, 100 µM [8] [%] | viability at 48 h, 50 µM [9] [%]
– | – | – | – | – | CC(C)OC(=O)C(C)(C)Oc1ccc(C(=O)c2ccc(Cl)cc2)cc1 [FENOFIBRATE] | > 90 | 38 | – | – | –
38.5 | 4.57 | 5.05 | 5.6 | 11.7 | O=c1c(-c2ccc3c(c2)OCO3)coc2cc(O)ccc12 [PSEUDOBAPTOGENIN] | – | – | > 90 | > 60 | > 67
